Source: PubChem
Compounds with a hit are over-represented: about 1.5% of the library has one in this group of screens.
MITF TRPM1 HTS = activators of MITF-driven TRPM1 promoter activity in SK-MEL-5 cells; SK-MEL-5 TRPM1-promoter luciferase, 24 h; % of positive control, neutral wells = 0; activation, % at 12.5 µM; 300,000 tested, 0.75% active; AID 588334;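 active = mean activation of at least 80% with every replicate also reaching 80%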;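 also: 0% = neutral control wells and 100% = parthenolide positive control wells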
PGC1a acetyl inh = PGC1a acetylation modulation, inhibitor mode | U2OS PGC1a acetylation, AlphaScreen anti-acetyl-lysine; with virally co-expressed GCN5 acetyltransferase | inhibition, % at 15.6 µM | 350,000 tested, 0.17% active;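 active = every replicate shows inhibition of at least 40%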;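 also: 0% = neutral control wells and 100% = positive control wells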
Cneo AK release = causes C. neoformans cell lysis. lysis activity, % at 15 µM. adenylate kinase release luminescence, 4 h; normalised: neutral wells 0, clomiphene wells 100. 360,000 tested, 0.2% active;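 active = mean lysis activity across replicates of at least 80%, whatever share of replicates individually reach that level; inactive = mean lysis activity below 80%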
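Assay system: log-phase C. neoformans yeast / Quantity: yeast cell density of 5 × 10^6 cells/mL / Medium: fresh YPD growth medium / Compound: single dose / Timing: static 4 h at 37 °C with compound, 1 h detection / Measured by: adenylate kinase release luminescence / Read-out: lysis from increased AK signal / Benchmarks: Clomiphene as positive lysis control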
Wnt bcat act = activates Wnt/beta-catenin signaling in a reporter cell assay. activator, plate reader. activation, % at 9.35 µM. 300,000 tested, 1.2% active; in the data active = activation above about 30%, passing the limit was not always enough;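 also: 0% = neutral control wells and 100% = positive control wells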
Active calls of the source: *; ? = inconclusive; . = no result shown.

SMILES | MITF TRPM1 HTS | PGC1a acetyl inh | Cneo AK release | Wnt bcat act
CCc1nc2c(sc3nc4c(cc32)COC(C)(C)C4)c(=O)n1CCN(CC)CC | 1.7 | 33.1 | 0.1 | -1.6
COc1ccc(NC(=O)N2CC(=O)N3[C@H](C2)[C@@H](c2ccc(Br)cc2)[C@@H]3CO)cc1 | . | 8.9 | . | .
c1cn2c(Nc3ccc4c(c3)OCCO4)c(-c3ccc(N4CCOCC4)cc3)nc2cn1 | 30.0 | 7.9 | . | 49.1*
CC(/C=N/NC(=O)Cc1cccs1)=C\c1ccccc1 | 123.6* | . | -0.1 | .
NC(=O)c1sc2nc(-c3cccnc3)ccc2c1N | . | 7.1 | 0.0 | 0.5
C[C@H]1CN([C@@H](C)CO)S(=O)(=O)c2ccc(C#Cc3ccc(F)cc3)cc2O[C@@H]1CN(C)C | . | -6.6 | 0.2 | .
Cn1cc(Br)c(C(=O)NNC(=O)c2ccc(Cl)cc2)n1 | 18.6 | . | . | 51.3*
COCCNc1oc(/C=C/c2ccccc2)nc1C#N | 102.8* | . | . | 45.6*
CSc1nc2ccc(NC(=O)c3ccco3)cc2s1 | 87.9* | . | . | .
Cc1ccc(/C=N/Nc2ncnc3nc[nH]c23)cc1 | 73.7 | -28.0 | . | 47.0*
O=C(Nc1ccccc1)c1ccc(-c2ccc(Br)cc2)o1 | . | -5.9 | -5.1 | 33.2*
COc1ccc(-c2noc(-c3ccc4c(c3)OCO4)n2)cc1 | 87.3* | 13.1 | -2.9 | 20.8
O=C(C[C@H]1CC[C@@H](NC(=O)Nc2cc(F)ccc2F)[C@@H](CO)O1)Nc1ccccc1 | . | 12.3 | -3.0 | .
C[C@H]1CN([C@@H](C)CO)C(=O)Cc2cc(NC(=O)C3CCCCC3)ccc2O[C@@H]1CN(C)C(=O)NC1CCCCC1 | . | 2.5 | -1.1 | .
COc1ccc(-c2cc(C(=O)NCC(C)C)no2)cc1 | 87.1* | 3.2 | . | .
COc1ccc(CN2C[C@H](C)[C@H](OC)CN(C)C(=O)c3cc(NC(=O)C4CC4)ccc3OC[C@@H]2C)cc1 | . | -9.6 | . | .
CCOc1ccc(/C=N/Nc2ccccn2)cc1OC | 58.4 | 6.6 | . | 14.4
COc1ccc2[nH]c3c(=O)n(CCc4ccccc4)cnc3c2c1 | 63.1 | 7.3 | . | 36.8*
CCCCn1cnc2sc(-c3ccccc3)cc2c1=O | 91.5* | . | -0.2 | .
O=C(Nc1ccc(Cl)cc1Cl)c1ccc(-c2ccccc2)cc1 | 9.8 | . | . | 7.0
O=C(C[C@H]1C[C@H]2c3cc(NC(=O)NC4CCCCC4)ccc3O[C@H]2[C@@H](CO)O1)NCc1ccccc1 | . | -1.9 | -1.4 | .
N=c1c2c(ncn1CCCO)Oc1c(ccc3ccccc13)C2c1ccccc1 (configuration not stated) | -32.2 | . | . | 42.5*
O=C(N=C1N=C2C=CC=CN2Cc2ccccc21)c1ccc(S(=O)(=O)N2CCOCC2)cc1 | 84.0* | . | . | -0.9
COc1cccc(C=Cc2nccc3ccccc23)c1OC | . | 0.2 | -8.8 | 58.9*
C[C@H](CO)N1C[C@H](C)[C@@H](CN(C)Cc2ccc(C(=O)Nc3ccccc3N)cc2)Oc2c(NC(=O)c3nc4ccccc4s3)cccc2C1=O | . | -7.0 | 3.4 | .
SMILES | MITF TRPM1 HTS | PGC1a acetyl inh | Cneo AK release | Wnt bcat act
O=C(/C=C/Nc1ccc(F)c(F)c1)c1ccc(Br)cc1 | 66.1 | . | . | 12.3
Cc1cc(NC(=S)Nc2ccc(C)c(Cl)c2)n[nH]1 | 90.7* | 7.0 | . | ?
O=C1CN(S(=O)(=O)Cc2ccccc2)C[C@@H]2[C@H](c3ccc(C#Cc4ccccc4)cc3)[C@@H](CO)N12 | . | -5.1 | . | .
CCOc1ccc(C(=O)N/N=C(\c2ccccc2)c2ccccn2)cc1 | -51.3 | 80.3* | 1.1 | .
CCCN1CCC(=O)N([C@H](CSc2ccc(Br)cc2)c2ccccc2)CC1 | 88.5* | . | -0.4 | 20.4
C[C@@H]1CN([C@@H](C)CO)C(=O)c2cc(NC(=O)Nc3cccc4ccccc34)ccc2O[C@@H]1CN(C)C(=O)Nc1ccc(C(F)(F)F)cc1 | . | -4.7 | -6.5 | .
C[C@@H]1CN([C@@H](C)CO)C(=O)Cc2cc(NS(=O)(=O)c3cn(C)cn3)ccc2O[C@@H]1CN(C)C(=O)Nc1cccc2ccccc12 | . | 0.2 | -1.3 | .
COc1ccc2c(c1)CCc1c-2n[nH]c1C(=O)NCCC(C)C | 55.4 | -8.4 | -2.6 | 30.6*
O=C(Nc1ccc(OCc2ccccc2)cc1)c1ccccc1 | 49.6 | 3.5 | . | -6.4
CCn1cc(CNC(=O)c2ccc3nc(Cc4ccccc4F)oc3c2)cn1 | 22.1 | -4.0 | -6.1 | -5.0
CC(=O)Oc1ccc(Oc2ccc(-c3noc(C)n3)cc2)cc1 | . | -2.4 | 0.5 | 48.1*
CCCn1nnc(NC(=O)c2cccc(OCC)c2)n1 | 37.4 | 5.5 | -2.9 | 10.3
C[C@@H]1CN([C@@H](C)CO)C(=O)c2ccccc2-c2ccccc2CO[C@H]1CN(C)Cc1ccc(C(=O)O)cc1 | . | 3.9 | -1.9 | .
O=C([C@H]1[C@H](CO)[C@H]2Cn3c(cccc3=O)[C@H]2N1Cc1ccccc1)N1CCCCC1 | . | . | 0.2 | .
O=Nc1c(-c2c(O)[nH]c3cc(Br)ccc23)[nH]c2ccccc12 | 8.0 | -258.0 | 3.0 | 77.3*
CC(=O)N1CC2(C1)[C@@H](c1ccc(-c3cccc(F)c3)cc1)[C@@H](CO)N2CC1CCOCC1 | . | -8.6 | . | .
COc1ccc(CN(C)C[C@@H]2Oc3ccc(NC(=O)Nc4ccc(F)cc4)cc3CC(=O)N([C@H](C)CO)C[C@H]2C)cc1 | . | -6.9 | 115.1* | .
CC(C)NC(=O)Nc1ccc2c(c1)C(=O)N([C@H](C)CO)C[C@H](C)[C@H](CN(C)C(=O)NC(C)C)OCCCC[C@@H](C)O2 | . | 38.5 | -0.3 | .
CSc1nc2ccc(NC(=O)c3cc4ccccc4o3)cc2s1 | 53.7 | . | . | 57.6*
C[C@H](CO)N1C[C@H](C)[C@H](CN(C)Cc2ccncc2)Oc2c(NS(=O)(=O)c3cn(C)cn3)cccc2C1=O | . | -1.8 | -2.1 | .
COCC(=O)Nc1ccc2c(c1)C(=O)N(C)C[C@@H](OC)[C@H](C)CN(Cc1cc(-c3ccccc3)on1)[C@H](C)CO2 | . | 6.8 | 52.4 | .
O=CNc1ccc2c(c1)Cc1cc([N+](=O)[O-])ccc1-2 | 8.3 | -54.4 | -2.4 | -1.8
CN(C)C(=O)c1ccc(-c2ccc([C@@H]3[C@@H](C#N)N(C(=O)Nc4ccccc4F)[C@H]3CO)cc2)cc1 | . | -0.1 | -2.4 | .
Cc1ccc2cc3cc(C(=O)NC4CC4)oc3nc2c1 | 56.7 | -13.5 | 0.1 | 31.2*
CCC(=O)N1CC2(C1)CN(CC1CCOCC1)[C@@H](CO)c1c2c2ccc(OC)cc2n1C | . | 0.8 | . | .
SMILES | MITF TRPM1 HTS | PGC1a acetyl inh | Cneo AK release | Wnt bcat act
COc1ccc(NC(=O)C(C)(C)Oc2ccc(Cl)cc2)cn1 | 2.8 | . | 1.2 | 1.4
O=C(Nc1ccc(-c2ccc3nncn3n2)cc1)C1CCCC1 | 49.5 | 1.9 | -7.6 | 44.2*
O=C(/C=C/Nc1ccc([N+](=O)[O-])cc1Br)c1cccc2ccccc12 | 115.4* | -1.6 | -2.6 | 48.4*
C[C@@H]1CN([C@@H](C)CO)C(=O)c2cc(NC(=O)Nc3ccc4c(c3)OCO4)ccc2O[C@H]1CN(C)Cc1ccc(Oc2ccccc2)cc1 | . | -5.4 | 89.0* | .
C=CCn1c(C)nc2c(sc3nc4c(cc32)COC(C)(C)C4)c1=O | 66.2 | . | . | 45.9*
N#CCC(=O)Nc1ccc(C(=O)OCC(=O)c2ccc3c(c2)OCO3)cc1 | 69.4 | . | 1.1 | 39.1*
c1cc2c(cc1Nc1nc(-c3ccc4c(c3)OCO4)cs1)OCCO2 | . | -11.5 | -2.7 | .
C[C@@H]1CN([C@H](C)CO)C(=O)Cc2cc(NC(=O)NC3CCCCC3)ccc2O[C@H]1CN(C)CC1CC1 | . | 0.7 | 2.3 | .
C[C@@H](NC(=O)C[C@H]1C[C@H]2c3cc(NC(=O)c4cccnc4)ccc3O[C@H]2[C@@H](CO)O1)c1ccccc1 | . | -2.8 | -5.1 | .
